Results of several laboratories.
Cell line: MCF7
Read-out: cell growth or viability

Compound | technique | time | IC50
C[C@H]1[C@H](C)CC[C@]2(C)CC[C@]3(C)C(=CC(=O)[C@@H]4[C@@]5(C)CC[C@@H](O)[C@](C)(C(=O)NCc6cn(-c7ccccc7C(F)(F)F)nn6)[C@@H]5CC[C@]43C)[C@H]12 | MTT | 24 h | 83.4 µM
Cc1ccc(NNc2nc3c(Cl)cc(Cl)cc3c(=O)n2-c2ccccc2)cc1 | MTT | 48 h | > 200 µM
O=[N+]([O-])c1cc(Br)c(O)c(C=NNc2ccc(Br)cc2)c1 | MTT | 24 h | 9.23 µM
O=C(O)c1c[nH]c2ccc(Oc3ccccc3)cc2c1=O | MTT | 48 h | 287 µM
O=C1CS/C(=N\c2cc(C(F)(F)F)ccc2-c2nnc(N3C(=O)CS/C3=N\c3cc(O)cc(Br)c3)s2)N1c1cc(O)cc(Br)c1 | MTT | – | 73.5 µM
COc1ccc(N(Cc2nc(-c3ccc(F)cc3)cs2)C(=O)CCCCCC(=O)NO)cc1 | MTT | 72 h | 10.2 µM
CCOC(=O)c1c(C)nc2ccc(-c3ccc(F)c(F)c3)cc2c1O | MTT | 48 h | 12 µM
CC(=O)c1nc2ccccc2n1Cc1cn([C@@H]2O[C@H](CO)[C@H](O)[C@H](O)[C@H]2O)nn1 | LDH | 48 h | 2.89 µM
c1ccc(Cn2nc(-c3nc(-c4ccccc4)n[nH]3)c3ccccc32)cc1 | – | 48 h | 97.4 µM
Nc1ccn([C@@H]2O[C@H](CO)[C@@H](O)C2(F)F)c(=O)n1 | MTT | 48 h | 1.59 µg/mL
CN(C)C(=O)Nc1nc2ccc(Br)cc2c(=O)n1-c1ccccc1 | MTT | 48 h | 109 µM
Fc1ccc2c(-c3nnc(Cc4ccccc4)[nH]3)nn(Cc3ccc(Cl)cc3Cl)c2c1 | – | 48 h | 192 µM
C#Cc1cccc(Nc2ncnc3cc(OCCOC)c(OCCOC)cc23)c1 | LDH | 48 h | 1.05 µM
NS(=O)(=O)c1ccc(-n2nc(C(=O)NN3C(=O)c4ccccc4C3=O)cc2-c2ccccc2)cc1 | fluorescence | 48 h | 38.7 µM
COc1ccc(N=C2SCC(=O)N2c2nnc(-c3ccc(C(F)(F)F)cc3N=C3SCC(=O)N3c3ccc(OC)cc3)s2)cc1 | MTT | – | 73.5 µM
C[C@H]1[C@H](C)CC[C@]2(C(=O)O)CC[C@]3(C)C(=CC[C@@H]4[C@@]5(C)CC[C@H](O)C(C)(C)[C@@H]5CC[C@]43C)[C@H]12 | thymidine uptake | 24 h | 25.7 µM
COc1ccc(-n2cc(CNC(=O)[C@@]3(C)[C@H](O)CC[C@@]4(C)[C@H]3CC[C@]3(C)[C@@H]4C(=O)C=C4[C@@H]5[C@@H](C)[C@H](C)CC[C@]5(C)CC[C@]43C)nn2)cc1 | MTT | 24 h | 79 µM
Cc1nc2ccc(-c3ccc(OCc4ccccc4)c(F)c3)cc2c(O)c1C(=O)O | MTT | 48 h | ≥ 100 µM
COc1ccccc1-n1cc(CNC(=O)[C@@]2(C)[C@H](O)CC[C@@]3(C)[C@H]2CC[C@]2(C)[C@@H]3C(=O)C[C@@H]3[C@@H]4[C@@H](C)[C@H](C)CC[C@]4(C)CC[C@]32C)nn1 | MTT | 24 h | 73.4 µM
NNc1nc2ccc(Br)cc2c(=O)n1-c1ccccc1 | MTT | 48 h | 46.4 µM
Cc1ccc(C(C)C)c(OC2=C(Cl)C(=O)c3ccccc3C2=O)c1 | MTT | 24 h | 4.59 µg/mL
Cc1cccc(N=C2C(=O)N(Cc3cccc(Cl)c3)c3ccccc32)c1 | MTT | 48 h | 2.12 µM
O=C1CS/C(=N\c2ccc(F)cc2O)N1c1nnc(-c2ccc(C(F)(F)F)cc2/N=C2\SCC(=O)N2c2ccc(F)cc2O)s1 | MTT | – | 18.1 µM
CC(=O)OC[C@H]1O[C@@H](n2cc(Cn3c(C(C)=O)nc4ccccc43)nn2)[C@H](OC(C)=O)[C@@H](OC(C)=O)[C@H]1OC(C)=O | LDH | 48 h | 3.79 µM
O=[N+]([O-])c1ccc(O)c(C=NNc2ccc(C(F)(F)F)cc2)c1 | MTT | 24 h | 13 µM
O=C1Nc2ccccc2/C1=N/N=C/c1cccc([N+](=O)[O-])c1 | MTT | 24 h | 48.9 µg/mL
COc1cc(N=C2C(=O)Nc3ccccc32)cc(OC)c1 | MTT | 48 h | 16.2 µM

Compound | technique | time | IC50
NS(=O)(=O)c1ccc(-n2nc(-c3nnc(CCl)o3)cc2-c2ccccc2)cc1 | fluorescence | 48 h | 31.4 µM
O=C1C(=Nc2ccccc2I)c2ccccc2N1Cc1cccc(Cl)c1 | MTT | 48 h | 13.5 µM
CCOC(=O)C(=CNc1ccc(Oc2ccccc2)cc1)C(=O)OCC | MTT | 48 h | 115 µM
C#Cc1cccc(Nc2ncnc3cc(OCCOC)c(OCCOC)cc23)c1 | MTT | 48 h | > 20 µM
COc1cccc2c1C(=O)c1c(O)c3c(c(O)c1C2=O)C[C@@](O)(C(=O)CO)C[C@@H]3O[C@H]1C[C@H](N)[C@H](O)[C@H](C)O1 | MTT | – | 5.8 µg/mL
C/C(=N\C(=N)/N=C(\C)c1c(O)c2ccccc2oc1=O)c1c(O)c2ccccc2oc1=O | MTT | 48 h | 19.6 µM
O=C1C(=Nc2ccccc2I)c2ccccc2N1Cc1ccc([N+](=O)[O-])cc1 | MTT | 48 h | 11.6 µM
CC(=O)O[C@H]1C(=O)[C@@]2(C)[C@H]([C@H](OC(=O)c3ccccc3)[C@]3(O)C[C@H](OC(=O)[C@H](O)[C@@H](NC(=O)c4ccccc4)c4ccccc4)C(C)=C1C3(C)C)[C@]1(OC(C)=O)CO[C@@H]1C[C@@H]2O | MTT | 48 h | > 100 µM
CCOC(=O)c1c(C)nc2ccc(-c3ccc(OCc4ccccc4)c(F)c3)cc2c1O | MTT | 48 h | 5 µM
COc1ccc(NC(=S)N/N=C/c2cccc3cc4ccccc4nc23)cc1 | MTT | 48 h | > 50 µM
Fc1ccc2c(-c3nnc(Cc4ccccc4)s3)nn(Cc3ccccc3)c2c1 | – | 48 h | 161 µM
O=C1C(=Nc2ccc(Cl)cc2)c2ccccc2N1Cc1ccc(Br)cc1 | MTT | 48 h | 2.16 µM
CC(=O)c1c(O)c2ccccc2oc1=O | MTT | 48 h | 32.5 µM
O=C(CCc1ccc(Cl)cc1)N1C(=O)C(=Nc2ccc(Cl)cc2Br)c2ccccc21 | MTT | 48 h | 34.1 µM
CC1CCC(C(C)C)C(OC2=C(Cl)C(=O)c3ccccc3C2=O)C1 (stereo not drawn) | MTT | 24 h | 21.9 µg/mL
CN(C)c1ccc(Nc2nc(-c3ccncc3)nc3c2CC(N)CC3)cc1 (stereo not drawn) | MTT | – | 15.8 µM
O=[N+]([O-])c1cc(I)c(O)c(C=NNc2ccc(Br)cc2)c1 | MTT | 24 h | 13.7 µM
O=C1Nc2ccccc2C1=Nc1cccc(Cl)c1 | MTT | 48 h | > 100 µM
COc1cccc(N=C2SCC(=O)N2c2nnc(-c3ccc(C(F)(F)F)cc3N=C3SCC(=O)N3c3cccc(OC)c3)s2)c1 | MTT | – | 78.3 µM
COc1cccc2c1C(=O)c1c(O)c3c(c(O)c1C2=O)C[C@@](O)(C(=O)CO)C[C@@H]3O[C@H]1C[C@H](N)[C@H](O)[C@H](C)O1 | MTT | 24 h | 5.93 µM
C/C(=N\NC(=O)/N=C(\C)c1c(O)c2ccccc2oc1=O)c1c(O)c2ccccc2oc1=O | MTT | 48 h | 12.6 µM
CN1CCC(NC2CCc3[nH]c4c(C(N)=O)ccc(-c5ccccc5Cl)c4c3C2)CC1 (stereo not drawn) | – | – | 0.0164 µM
Cc1noc(-c2nn(Cc3ccc(Cl)cc3Cl)c3ccccc23)n1 | – | 48 h | 47.5 µM
COc1cc([C@@H]2c3cc4c(cc3[C@@H](O[C@@H]3O[C@@H]5CO[C@@H](C)O[C@H]5[C@H](O)[C@H]3O)[C@H]3COC(=O)[C@H]23)OCO4)cc(OC)c1O | MTT | 48 h | 10.9 µM
Cc1cccc(N=C2C(=O)N(Cc3ccccc3)c3ccccc32)c1 | MTT | 48 h | 8.11 µM
O=C(C=Cc1ccc(OCCOc2ccc(C=CC(=O)c3cccs3)cc2)cc1)c1cccs1 | MTT | 48 h | 11.5 µM
CCCNC(=S)N/N=C/c1cccc2cc3ccccc3nc12 | MTT | 48 h | 48.1 µM
